We go through six compounds from ChEMBL document CHEMBL3763126, “Development of sigma-1 (σ1) receptor fluorescent ligands as versatile tools to study σ1 receptors” (Eur J Med Chem, 2016).

A short description of experiment [1]: Displacement of [3H]-DTG from sigma 2 receptor in Wistar hannover rat liver membrane after 120 mins. The format is cell membranes. The gist of the method: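 Six to nine concentrations of test drug, two or three experiments in duplicate; IC50 for inhibition of specific binding, Ki from nonlinear curve fitting.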
Experiment [2] has as its target T1, Sigma non-opioid intracellular receptor 1 (Homo sapiens, UniProt Q99720). In words: Displacement of 5-(Dimethylamino)-2-(6-((5-(4-(4-methylpiperidin-1-yl)butyl)-5,6,7,8-tetrahydronaphthalen-2-yl)oxy)hexyl)isoindoline-1,3-dione from sigma 1 receptor (unknown origin) expressed in MCF7 after 75 mins by flow cytometry.
Experiment [3] concerns the target T1, Sigma non-opioid intracellular receptor 1. The experiment can be described thus: Displacement of 5-(Dimethylamino)-2-{6-[(5-(4-(4-methylpiperidin-1-yl)butyl)naphthalen-2-yl)oxy]hexyl}isoindole-1,3-dione from sigma 1 receptor (unknown origin) expressed in MCF7 cells after 75 mins by flow cytometry.
The target of experiment [4] is Sigma non-opioid intracellular receptor 1 (Cavia porcellus, UniProt Q60492). The experiment can be described thus: Displacement of [3H]-pentazocine from sigma 1 receptor in guinea pig brain membrane after 120 mins. In kind it is cell membranes. The method in brief:
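IC50 from six to nine drug concentrations, two or three experiments with duplicate samples; Ki obtained by nonlinear curve fitting.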

T1 sequence (Q99720 whole entry): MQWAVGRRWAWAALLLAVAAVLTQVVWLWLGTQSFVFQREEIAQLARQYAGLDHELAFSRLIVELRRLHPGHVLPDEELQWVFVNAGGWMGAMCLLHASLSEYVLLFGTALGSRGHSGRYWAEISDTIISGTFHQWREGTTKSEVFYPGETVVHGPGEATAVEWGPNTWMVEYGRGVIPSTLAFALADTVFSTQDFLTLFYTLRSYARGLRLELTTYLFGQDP
Sequence of Sigma non-opioid intracellular receptor 1 (Cavia porcellus, UniProt Q60492) (Q60492 whole entry): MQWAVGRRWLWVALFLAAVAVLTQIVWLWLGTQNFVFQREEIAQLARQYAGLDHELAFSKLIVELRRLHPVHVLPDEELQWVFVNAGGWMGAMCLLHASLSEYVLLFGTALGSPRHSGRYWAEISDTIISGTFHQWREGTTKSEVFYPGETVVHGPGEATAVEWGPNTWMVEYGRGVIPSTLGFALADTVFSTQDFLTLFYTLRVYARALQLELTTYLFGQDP

Regarding `COc1ccc2c(CCCCN3CCC(C)CC3)cccc2c1`, the Ki in experiment [1] stood at 17.9 nM. Also, the IC50 is 15.5 nM in experiment [2] and 10.6 nM in experiment [3].
Consider `COc1ccc2c(c1)CCCC2CCCCN1CCC(C)CC1` (stereo not drawn), for which the Ki came to 1.01 nM in experiment [4] and 48.7 nM in experiment [1]. Also, the IC50 in experiment [2] came out at 11.3 nM; in experiment [3], 12.1 nM.
Regarding `CC1CCN(CCCCC2CCCc3cc(OCCCCCCN4C(=O)c5ccc(N(C)C)cc5C4=O)ccc32)CC1` (stereo not drawn), the values for the Ki in experiment [4] and in experiment [1] were 3.61 nM and 48.3 nM, respectively.
The matching figures for `CC1CCN(CCCCc2cccc3cc(OCCCCCCN4C(=O)c5ccc(N(C)C)cc5C4=O)ccc23)CC1`: 5.2 nM and 45.6 nM.
For `COc1cccc2c1CCCC2CCC(=O)N1CCN(C2CCCCC2)CC1` (stereo not drawn), in experiment [1], the Ki stood at 179 nM.
Turning to `COc1cc2c(cc1OC)CN(CCCN1CCc3c(OC)cccc3C1=O)CC2`, in experiment [1], the Ki is 4.24 nM.
